ChEMBL document CHEMBL4177655, “Synthesis and biological evaluation of Santacruzamate-A based analogues” (Bioorg Med Chem, 2017)
The source made the active and inactive calls. No cut-off for these calls is given here.

What was measured:
HCT-116 [1] = experiment: Antiproliferative activity against human HCT116 cells after 24 hrs by MTT assay; assay type: functional, cell-based; conditions: HCT-116, 24 h
HCT-116 [2] = experiment: Antiproliferative activity against human HCT116 cells after 48 hrs by MTT assay; assay type: functional, cell-based; conditions: HCT-116, 48 h
[3] = target: T1, Histone deacetylase (Homo sapiens) (UniProt Q13547+O15379+Q9UBN7+Q92769+Q9UQL6+Q8WUI4+Q9BY41+Q96DB2+P56524+Q9UKV0+Q969S8); experiment: Inhibition of HDAC in human HCT116 cells assessed as reduction in acetyl-histone-H3 levels at 10 uM after 24 hrs by Western blot analysis relative to control; assay type: cell-based
Procedure, shortened: (§1)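 HCT116 cells were treated 24 h at 10 µM, with DMSO vehicle as control. Total lysates (protein by Bradford against a BSA standard, ~30 µg loaded) were run on 15% SDS-PAGE under reducing conditions and transferred to nitrocellulose. Membranes were blocked in 5% milk, then probed with anti-acetyl-histone H3 or H4, with GAPDH as loading control. Detection by HRP secondary and ECL. Three experiments.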

[4] = target: T1, Histone deacetylase (Homo sapiens); experiment: Inhibition of HDAC in human HCT116 cells assessed as reduction in acetyl-histone-H4 levels at 10 uM after 24 hrs by Western blot analysis relative to control; assay type: cell-based; procedure, shortened: as §1
HCT-116 [5] = experiment: Antiproliferative activity against human HCT116 cells after 72 hrs by MTT assay; assay type: functional, cell-based; conditions: HCT-116, 72 h
[6] = target: Histone deacetylase 1 (Homo sapiens) (UniProt Q13547); experiment: Inhibition of full-length recombinant HDAC1 (unknown origin) expressed in baculovirus infected Sf9 insect cells preincubated for 16 hrs measured every 5 mins by fluorescence assay
Histone deacetylase 1 (Homo sapiens), sequence (Q13547 whole entry): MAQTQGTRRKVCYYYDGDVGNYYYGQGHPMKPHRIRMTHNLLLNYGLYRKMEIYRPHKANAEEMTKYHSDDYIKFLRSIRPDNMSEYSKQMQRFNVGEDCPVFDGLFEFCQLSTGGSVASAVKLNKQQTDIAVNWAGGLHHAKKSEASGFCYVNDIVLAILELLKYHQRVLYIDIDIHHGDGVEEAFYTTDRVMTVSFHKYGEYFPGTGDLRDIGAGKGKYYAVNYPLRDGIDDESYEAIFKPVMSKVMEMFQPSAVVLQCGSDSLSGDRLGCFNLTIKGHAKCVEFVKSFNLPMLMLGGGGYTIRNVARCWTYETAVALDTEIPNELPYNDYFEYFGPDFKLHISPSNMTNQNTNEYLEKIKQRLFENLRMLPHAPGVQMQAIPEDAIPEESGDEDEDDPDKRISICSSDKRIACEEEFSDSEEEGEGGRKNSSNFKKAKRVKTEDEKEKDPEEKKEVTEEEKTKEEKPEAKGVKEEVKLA

[7] = target: Histone deacetylase 1 (Homo sapiens) (UniProt Q13547); experiment: Inhibition of full-length recombinant HDAC1 (unknown origin) expressed in baculovirus infected Sf9 insect cells measured every 5 mins by fluorescence assay
[8] = target: Histone deacetylase 2 (Homo sapiens) (UniProt Q92769); experiment: Inhibition of full-length human recombinant HDAC2 expressed in baculovirus infected Sf9 insect cells preincubated for 16 hrs measured every 5 mins by fluorescence assay
Histone deacetylase 2 (Homo sapiens), sequence (Q92769 whole entry, the tested form may be a part): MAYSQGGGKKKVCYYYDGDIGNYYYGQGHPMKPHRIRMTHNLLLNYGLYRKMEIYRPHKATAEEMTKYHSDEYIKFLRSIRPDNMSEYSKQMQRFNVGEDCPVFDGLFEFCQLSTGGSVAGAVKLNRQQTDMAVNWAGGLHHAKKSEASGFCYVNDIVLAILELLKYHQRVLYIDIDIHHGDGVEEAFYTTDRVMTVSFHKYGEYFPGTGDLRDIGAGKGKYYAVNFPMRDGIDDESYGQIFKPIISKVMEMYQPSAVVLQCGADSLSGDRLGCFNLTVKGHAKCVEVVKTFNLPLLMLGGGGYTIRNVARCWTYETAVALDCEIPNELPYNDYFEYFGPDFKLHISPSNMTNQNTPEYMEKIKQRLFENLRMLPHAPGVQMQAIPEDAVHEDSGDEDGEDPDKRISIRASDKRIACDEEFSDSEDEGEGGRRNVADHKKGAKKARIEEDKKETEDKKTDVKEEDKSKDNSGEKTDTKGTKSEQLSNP

[9] = target: T2, Histone deacetylase 3/Nuclear receptor corepressor 2 (HDAC3/NCoR2) (Homo sapiens) (UniProt O15379+Q9Y618); experiment: Inhibition of human full length C-terminal His-tagged HDAC3/N-terminal GST-tagged human NCOR2 (395 to 489 residues) co-expressed in baculovirus infected Sf9 insect cells preincubated for 16 hrs measured every 5 mins by fluorescence assay
[10] = target: T2, Histone deacetylase 3/Nuclear receptor corepressor 2 (HDAC3/NCoR2) (Homo sapiens); experiment: Inhibition of human full length C-terminal His-tagged HDAC3/N-terminal GST-tagged human NCOR2 (395 to 489 residues) co-expressed in baculovirus infected Sf9 insect cells measured every 5 mins by fluorescence assay
[11] = target: T3, Protein deacetylase HDAC6 (Homo sapiens) (UniProt Q9UBN7); experiment: Inhibition of full-length recombinant HDAC6 (unknown origin) expressed in baculovirus infected Sf9 insect cells measured every 5 mins by fluorescence assay
T3 sequence (whole entry): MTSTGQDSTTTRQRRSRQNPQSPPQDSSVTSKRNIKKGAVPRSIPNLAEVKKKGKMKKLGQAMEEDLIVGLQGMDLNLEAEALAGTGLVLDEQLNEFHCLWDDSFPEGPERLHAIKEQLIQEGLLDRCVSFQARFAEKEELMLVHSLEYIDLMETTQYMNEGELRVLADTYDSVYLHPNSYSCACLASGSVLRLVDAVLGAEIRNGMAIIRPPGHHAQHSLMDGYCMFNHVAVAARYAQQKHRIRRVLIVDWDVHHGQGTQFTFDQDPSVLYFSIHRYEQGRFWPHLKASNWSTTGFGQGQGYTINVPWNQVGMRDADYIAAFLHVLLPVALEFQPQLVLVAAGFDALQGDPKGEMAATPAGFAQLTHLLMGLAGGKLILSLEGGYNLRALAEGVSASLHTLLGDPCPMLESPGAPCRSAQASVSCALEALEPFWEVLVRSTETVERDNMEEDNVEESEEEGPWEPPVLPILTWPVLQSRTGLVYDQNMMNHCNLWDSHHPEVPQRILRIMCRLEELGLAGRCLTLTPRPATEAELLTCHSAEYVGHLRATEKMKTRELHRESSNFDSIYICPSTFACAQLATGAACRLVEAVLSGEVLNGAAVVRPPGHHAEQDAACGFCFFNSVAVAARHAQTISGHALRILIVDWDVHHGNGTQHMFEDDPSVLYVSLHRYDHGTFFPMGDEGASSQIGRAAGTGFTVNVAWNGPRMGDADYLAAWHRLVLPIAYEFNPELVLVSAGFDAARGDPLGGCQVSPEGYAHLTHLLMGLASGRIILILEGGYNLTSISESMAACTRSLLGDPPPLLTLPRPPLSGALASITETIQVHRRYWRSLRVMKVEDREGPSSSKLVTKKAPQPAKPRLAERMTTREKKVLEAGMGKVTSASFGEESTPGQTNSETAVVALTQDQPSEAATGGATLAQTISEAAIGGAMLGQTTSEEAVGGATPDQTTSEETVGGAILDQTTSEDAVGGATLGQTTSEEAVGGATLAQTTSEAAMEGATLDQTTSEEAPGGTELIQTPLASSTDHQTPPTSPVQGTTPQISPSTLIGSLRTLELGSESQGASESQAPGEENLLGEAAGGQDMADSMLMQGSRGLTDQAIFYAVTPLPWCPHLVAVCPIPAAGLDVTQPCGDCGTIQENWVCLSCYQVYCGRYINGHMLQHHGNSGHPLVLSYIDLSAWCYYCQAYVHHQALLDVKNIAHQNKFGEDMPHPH

[12] = target: T4, Histone deacetylase 8 (Homo sapiens) (UniProt Q9BY41); experiment: Inhibition of human full-length recombinant C-termianl His-tagged HDAC8 expressed in baculovirus infected Sf9 insect cells measured every 5 mins by fluorescence assay
T4 sequence (whole entry): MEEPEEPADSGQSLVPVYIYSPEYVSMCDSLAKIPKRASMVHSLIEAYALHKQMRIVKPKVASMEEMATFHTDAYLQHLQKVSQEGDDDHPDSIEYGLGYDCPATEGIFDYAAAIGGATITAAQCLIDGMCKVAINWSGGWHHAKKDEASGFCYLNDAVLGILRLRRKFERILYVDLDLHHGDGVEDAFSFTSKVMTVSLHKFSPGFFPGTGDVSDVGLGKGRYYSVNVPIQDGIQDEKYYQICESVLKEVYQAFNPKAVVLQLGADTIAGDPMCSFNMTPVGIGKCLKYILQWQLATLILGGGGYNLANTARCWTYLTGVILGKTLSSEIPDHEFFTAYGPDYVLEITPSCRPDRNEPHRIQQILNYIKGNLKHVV

Structure (SMILES)	IC50 (HCT-116 [1]) [µM]	IC50 (HCT-116 [2]) [µM]	IC50 (HCT-116 [5]) [µM]	further results
CCOC(=O)NCCCC(=O)NCc1ccccc1	> 50		0.615	
CCOC(=O)NCCCC(=O)NCCCc1ccccc1	> 50	> 50	> 50	
O=C(CCCNC(=O)C(=O)O)NCCc1cccc(O)c1	> 50	> 50		
CCOC(=O)NCCCC(=O)NCCc1ccccc1	> 50	> 50	> 50	inhibition [6]: inactive; inhibition [7]: inactive; inhibition [8]: inactive; inhibition [9]: inactive; inhibition [10]: inactive; inhibition [11]: inactive; inhibition [12]: inactive
O=C(CCCNC(=O)C(=O)O)NCCCc1ccccc1	> 50			

The next lines start with results.

IC50 (HCT-116 [1]) [µM]	IC50 (HCT-116 [2]) [µM]	IC50 (HCT-116 [5]) [µM]	Structure (SMILES)	further results
> 50			O=C(CCCNC(=O)C(=O)O)NCCc1cccc(F)c1	
> 50	> 50		O=C(CCCNC(=O)C(=O)O)NCCc1ccccc1	
0.814	> 50		O=C(CCCNC(=O)C(=O)O)Nc1ccccc1	inhibition [3]: inactive; inhibition [4]: inactive
> 50	0.825	5 to 10	CCOC(=O)NCCCC(=O)NCCc1cccc(F)c1	
> 50	0.476	1 to 5	CCOC(=O)NCCCC(=O)NCCc1cccc(O)c1	inhibition [6]: inactive; inhibition [7]: inactive; inhibition [8]: inactive; inhibition [9]: inactive; inhibition [10]: inactive; inhibition [11]: inactive; inhibition [12]: inactive; inhibition [3]: inactive; inhibition [4]: inactive
< 50			O=C(CCCNC(=O)C(=O)O)NCCc1c[nH]c2ccccc12	
